Laboratory results taken from the M2OR odorant receptor database.
Substitutions are numbered along the chain they refer to.

What was measured:
Conditions in all cases: stereoisomer not certain
OR2A1 T73A R74C S168C = test system: T1, OR2A1 T73A R74C S168C
T1 sequence (whole entry): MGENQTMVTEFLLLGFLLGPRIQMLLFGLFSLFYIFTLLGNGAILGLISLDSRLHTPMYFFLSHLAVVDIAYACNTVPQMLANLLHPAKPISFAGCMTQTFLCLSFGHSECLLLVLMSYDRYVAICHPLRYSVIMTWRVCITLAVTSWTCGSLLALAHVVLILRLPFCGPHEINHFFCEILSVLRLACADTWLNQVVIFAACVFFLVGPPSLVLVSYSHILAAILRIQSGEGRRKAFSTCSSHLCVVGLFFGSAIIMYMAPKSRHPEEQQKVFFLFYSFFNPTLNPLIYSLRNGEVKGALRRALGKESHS
Procedure, shortened: (§1)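 Values were gathered from published papers (main text and supplementary material), with extra details requested from the original authors when needed, and checked for typos and inconsistencies. Each receptor–molecule pair is called responsive (active) if the original authors judged the measured signal statistically different from baseline, and non-responsive (inactive) otherwise. Assay methods varied by source, often transient mammalian cell-line luciferase assays. Recorded details include cell line, G-protein, co-transfected protein and tags.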

OR2A12 (Homo sapiens) = target: T2, OR2A12 (Homo sapiens) (UniProt Q8NGT7)
T2 sequence (whole entry): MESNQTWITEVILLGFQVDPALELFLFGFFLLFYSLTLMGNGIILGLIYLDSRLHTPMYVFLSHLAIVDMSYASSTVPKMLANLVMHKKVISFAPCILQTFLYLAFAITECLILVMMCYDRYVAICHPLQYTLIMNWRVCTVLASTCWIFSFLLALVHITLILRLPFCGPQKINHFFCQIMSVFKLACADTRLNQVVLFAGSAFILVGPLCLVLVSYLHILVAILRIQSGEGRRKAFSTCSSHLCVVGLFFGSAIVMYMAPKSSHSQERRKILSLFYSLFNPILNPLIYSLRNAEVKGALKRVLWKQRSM
Procedure, shortened: as §1

OR2A14 (Homo sapiens) = target: T3, OR2A14 (Homo sapiens) (UniProt Q96R47)
T3 sequence (whole entry): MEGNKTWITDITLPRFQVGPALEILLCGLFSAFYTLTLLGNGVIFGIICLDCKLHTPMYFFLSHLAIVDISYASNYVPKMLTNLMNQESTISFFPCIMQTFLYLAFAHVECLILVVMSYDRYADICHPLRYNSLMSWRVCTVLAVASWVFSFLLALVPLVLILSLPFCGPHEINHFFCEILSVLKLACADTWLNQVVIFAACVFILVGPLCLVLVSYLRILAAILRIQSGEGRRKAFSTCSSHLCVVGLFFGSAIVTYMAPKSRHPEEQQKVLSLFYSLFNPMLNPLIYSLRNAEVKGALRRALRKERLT
Procedure, shortened: as §1

OR2A2 (Homo sapiens) = target: T4, OR2A2 (Homo sapiens) (UniProt Q6IF42)
T4 sequence (whole entry): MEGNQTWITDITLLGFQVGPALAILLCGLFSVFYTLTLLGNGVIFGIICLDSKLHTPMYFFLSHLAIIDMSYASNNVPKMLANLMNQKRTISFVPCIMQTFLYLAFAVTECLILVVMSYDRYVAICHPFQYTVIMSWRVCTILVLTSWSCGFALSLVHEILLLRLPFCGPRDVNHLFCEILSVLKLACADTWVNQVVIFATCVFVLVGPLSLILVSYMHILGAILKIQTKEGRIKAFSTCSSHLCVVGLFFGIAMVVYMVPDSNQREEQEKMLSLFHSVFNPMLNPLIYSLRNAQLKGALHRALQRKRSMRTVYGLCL
Procedure, shortened: as §1

OR2A25 (Homo sapiens) = target: T5, OR2A25 (Homo sapiens) (UniProt A4D2G3)
T5 sequence (whole entry): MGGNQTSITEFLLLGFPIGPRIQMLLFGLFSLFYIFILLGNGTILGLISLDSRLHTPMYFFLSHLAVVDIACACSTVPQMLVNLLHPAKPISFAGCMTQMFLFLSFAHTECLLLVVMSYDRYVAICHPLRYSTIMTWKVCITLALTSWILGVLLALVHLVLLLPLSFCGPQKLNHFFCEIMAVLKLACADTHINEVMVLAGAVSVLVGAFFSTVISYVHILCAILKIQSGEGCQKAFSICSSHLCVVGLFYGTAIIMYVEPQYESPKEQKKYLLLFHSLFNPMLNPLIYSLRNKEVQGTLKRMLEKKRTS
Procedure, shortened: as §1

OR2A2 = test system: T6, OR2A2
T6 sequence (whole entry): T4 sequence (whole entry) with F280L
Procedure, shortened: as §1

OR2A4 (Homo sapiens) = target: T7, OR2A4 (Homo sapiens) (UniProt O95047)
T7 sequence (whole entry): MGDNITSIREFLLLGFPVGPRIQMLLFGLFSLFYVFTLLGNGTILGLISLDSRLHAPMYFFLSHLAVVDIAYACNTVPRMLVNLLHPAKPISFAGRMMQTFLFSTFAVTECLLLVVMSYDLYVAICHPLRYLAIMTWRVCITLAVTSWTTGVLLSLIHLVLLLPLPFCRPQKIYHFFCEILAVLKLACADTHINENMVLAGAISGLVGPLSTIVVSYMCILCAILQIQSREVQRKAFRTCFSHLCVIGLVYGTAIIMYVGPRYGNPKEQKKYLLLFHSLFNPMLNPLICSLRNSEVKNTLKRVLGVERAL
Procedure, shortened: as §1

OR2A5 (Homo sapiens) = target: T8, OR2A5 (Homo sapiens) (UniProt Q96R48)
T8 sequence (whole entry): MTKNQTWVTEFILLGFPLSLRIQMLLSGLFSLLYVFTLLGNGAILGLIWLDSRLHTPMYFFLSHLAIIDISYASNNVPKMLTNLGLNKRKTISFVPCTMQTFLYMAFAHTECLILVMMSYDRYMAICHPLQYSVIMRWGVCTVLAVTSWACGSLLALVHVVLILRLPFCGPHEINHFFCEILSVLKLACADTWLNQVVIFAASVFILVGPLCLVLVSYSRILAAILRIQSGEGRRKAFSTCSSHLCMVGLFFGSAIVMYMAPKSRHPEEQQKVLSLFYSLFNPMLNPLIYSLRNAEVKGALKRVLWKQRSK
Procedure, shortened: as §1

OR2A5 I126V A202S A255T = test system: T9, OR2A5 I126V A202S A255T
T9 sequence (whole entry): T8 sequence (whole entry) with I126V, A202S, A255T
Procedure, shortened: as §1

OR2A7 (Homo sapiens) = target: T10, OR2A7 (Homo sapiens) (UniProt Q96R45)
T10 sequence (whole entry): T7 sequence (whole entry) with R9T, R238C, V250F
Procedure, shortened: as §1

OR2A7 = test system: T11, OR2A7
T11 sequence (whole entry): T7 sequence (whole entry) with R238C, V250F
Procedure, shortened: as §1

OR2AE1 (Homo sapiens) = target: T12, OR2AE1 (Homo sapiens) (UniProt Q8NHA4)
T12 sequence (whole entry): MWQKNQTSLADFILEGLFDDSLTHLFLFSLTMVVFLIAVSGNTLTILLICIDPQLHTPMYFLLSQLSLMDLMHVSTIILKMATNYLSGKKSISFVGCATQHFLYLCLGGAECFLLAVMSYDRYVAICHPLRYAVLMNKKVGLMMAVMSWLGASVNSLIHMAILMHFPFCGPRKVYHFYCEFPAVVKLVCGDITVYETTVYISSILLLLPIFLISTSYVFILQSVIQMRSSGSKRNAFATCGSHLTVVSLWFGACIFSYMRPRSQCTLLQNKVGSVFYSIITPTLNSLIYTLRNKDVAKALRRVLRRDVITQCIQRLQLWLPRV
Procedure, shortened: as §1

OR2AG1 (Homo sapiens) = target: T13, OR2AG1 (Homo sapiens) (UniProt Q9H205)
T13 sequence (whole entry): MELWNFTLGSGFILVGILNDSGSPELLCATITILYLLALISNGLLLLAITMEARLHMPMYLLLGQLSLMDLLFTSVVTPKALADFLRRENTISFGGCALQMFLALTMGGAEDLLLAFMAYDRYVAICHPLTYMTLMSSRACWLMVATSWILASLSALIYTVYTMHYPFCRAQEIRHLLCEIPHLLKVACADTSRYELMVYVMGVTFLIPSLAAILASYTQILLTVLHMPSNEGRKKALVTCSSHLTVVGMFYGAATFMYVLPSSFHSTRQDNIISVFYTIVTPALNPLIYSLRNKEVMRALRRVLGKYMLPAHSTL
Procedure, shortened: as §1

OR2AG2 (Homo sapiens) = target: T14, OR2AG2 (Homo sapiens) (UniProt A6NM03)
T14 sequence (whole entry): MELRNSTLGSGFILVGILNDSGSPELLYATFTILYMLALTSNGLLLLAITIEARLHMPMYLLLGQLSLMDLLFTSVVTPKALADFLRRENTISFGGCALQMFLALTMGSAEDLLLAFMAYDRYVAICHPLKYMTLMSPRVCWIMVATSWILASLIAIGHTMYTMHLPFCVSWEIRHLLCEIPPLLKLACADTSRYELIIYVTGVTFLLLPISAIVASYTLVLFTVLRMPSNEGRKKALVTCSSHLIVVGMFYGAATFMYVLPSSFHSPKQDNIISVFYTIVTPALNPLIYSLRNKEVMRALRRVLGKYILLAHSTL
Procedure, shortened: as §1

OR2AK2 (Homo sapiens) = target: T15, OR2AK2 (Homo sapiens) (UniProt Q8NG84)
T15 sequence (whole entry): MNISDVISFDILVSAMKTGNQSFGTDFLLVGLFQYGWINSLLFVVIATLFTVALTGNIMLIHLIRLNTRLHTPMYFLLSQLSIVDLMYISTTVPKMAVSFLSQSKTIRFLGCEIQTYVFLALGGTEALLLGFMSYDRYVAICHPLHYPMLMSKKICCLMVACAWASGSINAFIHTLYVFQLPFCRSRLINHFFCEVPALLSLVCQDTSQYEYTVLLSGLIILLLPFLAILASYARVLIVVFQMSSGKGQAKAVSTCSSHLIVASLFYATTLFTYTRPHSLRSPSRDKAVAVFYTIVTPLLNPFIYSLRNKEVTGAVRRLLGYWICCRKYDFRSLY
Procedure, shortened: as §1

OR2AP1 (Homo sapiens) = target: T16, OR2AP1 (Homo sapiens) (UniProt Q8NGE2)
T16 sequence (whole entry): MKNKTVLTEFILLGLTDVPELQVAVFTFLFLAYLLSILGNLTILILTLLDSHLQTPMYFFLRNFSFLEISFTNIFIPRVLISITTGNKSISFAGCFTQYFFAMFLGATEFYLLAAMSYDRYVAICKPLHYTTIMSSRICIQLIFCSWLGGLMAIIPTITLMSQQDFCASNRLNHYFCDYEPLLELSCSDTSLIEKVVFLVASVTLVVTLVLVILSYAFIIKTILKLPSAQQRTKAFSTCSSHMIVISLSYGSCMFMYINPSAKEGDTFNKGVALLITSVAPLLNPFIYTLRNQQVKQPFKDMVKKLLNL
Procedure, shortened: as §1

OR2AT4 (Homo sapiens) = target: T17, OR2AT4 (Homo sapiens) (UniProt A6NND4)
T17 sequence (whole entry): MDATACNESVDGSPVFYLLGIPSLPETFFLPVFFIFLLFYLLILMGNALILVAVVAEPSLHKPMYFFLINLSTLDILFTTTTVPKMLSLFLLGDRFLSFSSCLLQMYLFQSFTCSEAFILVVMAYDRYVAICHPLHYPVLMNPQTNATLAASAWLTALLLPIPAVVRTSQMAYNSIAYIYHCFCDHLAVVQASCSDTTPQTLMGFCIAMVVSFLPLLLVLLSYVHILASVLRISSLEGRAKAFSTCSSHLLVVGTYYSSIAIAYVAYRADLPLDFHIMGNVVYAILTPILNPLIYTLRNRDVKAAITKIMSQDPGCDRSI
Procedure, shortened: as §1

OR2B11 (Homo sapiens) = target: T18, OR2B11 (Homo sapiens) (UniProt Q5JQS5)
T18 sequence (whole entry): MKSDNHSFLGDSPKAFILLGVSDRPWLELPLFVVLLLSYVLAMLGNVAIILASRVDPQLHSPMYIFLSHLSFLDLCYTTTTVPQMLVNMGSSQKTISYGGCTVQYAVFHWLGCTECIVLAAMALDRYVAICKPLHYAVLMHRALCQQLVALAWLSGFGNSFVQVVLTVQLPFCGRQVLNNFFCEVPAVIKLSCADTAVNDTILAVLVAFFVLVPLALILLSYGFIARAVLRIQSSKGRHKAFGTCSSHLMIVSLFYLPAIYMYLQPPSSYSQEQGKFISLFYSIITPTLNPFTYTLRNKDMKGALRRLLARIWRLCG
Procedure, shortened: as §1

OR2B2 (Homo sapiens) = target: T19, OR2B2 (Homo sapiens) (UniProt Q9GZK3)
T19 sequence (whole entry): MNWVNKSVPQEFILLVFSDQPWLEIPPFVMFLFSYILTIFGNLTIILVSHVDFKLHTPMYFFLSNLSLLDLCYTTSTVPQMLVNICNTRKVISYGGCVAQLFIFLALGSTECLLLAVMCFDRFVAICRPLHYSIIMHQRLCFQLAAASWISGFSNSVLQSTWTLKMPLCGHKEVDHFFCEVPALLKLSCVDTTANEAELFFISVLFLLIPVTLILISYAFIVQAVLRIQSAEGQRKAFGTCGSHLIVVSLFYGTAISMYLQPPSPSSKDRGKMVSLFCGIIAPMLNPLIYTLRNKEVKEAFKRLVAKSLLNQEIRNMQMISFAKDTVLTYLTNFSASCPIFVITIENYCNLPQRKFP
Procedure, shortened: as §1

Measured: odorant receptor agonist call

CCC1OC(=O)C(O)=C1C (stereo not drawn)
inactive: all assays above

CCC1OC(C)=C(O)C1=O (stereo not drawn)
inactive: all assays above
